Experimental findings from ChEMBL document CHEMBL3877241 (J Med Chem, 2016) are described below.

The source made the active and inactive calls. No cut-off for these calls is given here.

In data set [1] the target is T1, Protein deacetylase HDAC6 (Homo sapiens) (UniProt Q9UBN7).
T1 sequence (whole entry): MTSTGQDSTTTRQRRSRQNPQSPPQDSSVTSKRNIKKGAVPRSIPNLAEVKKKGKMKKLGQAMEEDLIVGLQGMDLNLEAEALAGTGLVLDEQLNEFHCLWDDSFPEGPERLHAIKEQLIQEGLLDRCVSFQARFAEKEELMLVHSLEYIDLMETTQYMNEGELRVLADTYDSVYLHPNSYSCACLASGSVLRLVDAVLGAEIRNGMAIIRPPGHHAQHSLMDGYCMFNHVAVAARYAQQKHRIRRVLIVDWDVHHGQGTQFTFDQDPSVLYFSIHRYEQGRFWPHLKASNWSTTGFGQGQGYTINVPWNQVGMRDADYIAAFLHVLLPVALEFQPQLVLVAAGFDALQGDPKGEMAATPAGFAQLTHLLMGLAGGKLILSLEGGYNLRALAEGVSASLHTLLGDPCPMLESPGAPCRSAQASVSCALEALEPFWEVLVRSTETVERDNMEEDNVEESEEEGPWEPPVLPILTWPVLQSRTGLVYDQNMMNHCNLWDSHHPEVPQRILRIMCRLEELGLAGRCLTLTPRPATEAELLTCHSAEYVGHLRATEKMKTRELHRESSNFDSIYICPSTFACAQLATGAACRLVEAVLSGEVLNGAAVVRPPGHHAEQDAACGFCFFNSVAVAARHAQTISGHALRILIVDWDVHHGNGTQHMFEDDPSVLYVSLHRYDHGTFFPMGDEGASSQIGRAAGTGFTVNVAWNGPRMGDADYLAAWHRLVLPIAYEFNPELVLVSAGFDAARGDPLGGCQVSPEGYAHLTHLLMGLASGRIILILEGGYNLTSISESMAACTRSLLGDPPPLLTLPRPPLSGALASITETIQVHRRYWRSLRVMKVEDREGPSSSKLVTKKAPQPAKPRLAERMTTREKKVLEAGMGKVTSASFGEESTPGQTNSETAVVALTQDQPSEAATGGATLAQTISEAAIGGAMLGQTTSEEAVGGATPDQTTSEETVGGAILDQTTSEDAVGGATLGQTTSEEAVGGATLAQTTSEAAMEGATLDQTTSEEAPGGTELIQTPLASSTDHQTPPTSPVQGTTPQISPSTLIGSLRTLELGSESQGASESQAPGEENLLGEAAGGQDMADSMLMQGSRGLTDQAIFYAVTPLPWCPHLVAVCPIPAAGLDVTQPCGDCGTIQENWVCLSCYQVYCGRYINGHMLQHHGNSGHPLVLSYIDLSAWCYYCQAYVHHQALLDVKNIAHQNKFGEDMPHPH
Nature of the data set: Inhibition of HDAC6 in human MOLM14 cells assessed as increase in acetylated tubulin level at 2 times antiproliferative IC50 after 16 to 48 hrs by immunoblot method. It counts as cell-based. Conditions: MOLM-14. The method in brief:
(§1)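 KMS-12-BM or MOLM-14 cells (at least 3x10^6 per condition) treated at about 2x their proliferation IC50 in a time course of 0 to 48 h. Tubastatin (15 μM, 48 h) used as HDAC6 control. Lysates immunoblotted for acetyl-α-tubulin and acetyl-H3 (Lys9/Lys14); re-probed for α-tubulin and H3.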
On the technique in general: Immunoblotting shows a protein as a band on a membrane.

Data set [2] is described as follows: Antiproliferative activity against human Jurkat cells. It counts as functional, cell-based.
In data set [3] the target is Histone deacetylase 3/Nuclear receptor corepressor 2 (HDAC3/NCoR2) (Homo sapiens, UniProt O15379). Nature of the data set: Inhibition of full length human recombinant C-terminal His-tagged HDAC3 (1 to 428 residues)/N-terminal GST-tagged NCOR2 (395 to 489 residues) expressed in insect cells preincubated with enzyme followed by fluorogenic Arg-His-Lys-Lys(Ac)-AMC substrate addition measured after 2 hrs by fluorescence assay.

The target of data set [4] is Tyrosine-protein kinase JAK3 (Homo sapiens) (UniProt P52333). Nature of the data set: Inhibition of human JAK3 JH1 catalytic domain (I781 to S1124 residues) expressed in mammalian expression system assessed as residual activity at 100 nM by KINOMEScan assay relative to control. In outline: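 DiscoveRx KINOMEscan competition binding against ATP sites in a 97-kinase panel, with compound at 100 nM. Binding reported as % of control.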
Chain of Tyrosine-protein kinase JAK3 (Homo sapiens) (P52333 whole entry, the tested form may be a part): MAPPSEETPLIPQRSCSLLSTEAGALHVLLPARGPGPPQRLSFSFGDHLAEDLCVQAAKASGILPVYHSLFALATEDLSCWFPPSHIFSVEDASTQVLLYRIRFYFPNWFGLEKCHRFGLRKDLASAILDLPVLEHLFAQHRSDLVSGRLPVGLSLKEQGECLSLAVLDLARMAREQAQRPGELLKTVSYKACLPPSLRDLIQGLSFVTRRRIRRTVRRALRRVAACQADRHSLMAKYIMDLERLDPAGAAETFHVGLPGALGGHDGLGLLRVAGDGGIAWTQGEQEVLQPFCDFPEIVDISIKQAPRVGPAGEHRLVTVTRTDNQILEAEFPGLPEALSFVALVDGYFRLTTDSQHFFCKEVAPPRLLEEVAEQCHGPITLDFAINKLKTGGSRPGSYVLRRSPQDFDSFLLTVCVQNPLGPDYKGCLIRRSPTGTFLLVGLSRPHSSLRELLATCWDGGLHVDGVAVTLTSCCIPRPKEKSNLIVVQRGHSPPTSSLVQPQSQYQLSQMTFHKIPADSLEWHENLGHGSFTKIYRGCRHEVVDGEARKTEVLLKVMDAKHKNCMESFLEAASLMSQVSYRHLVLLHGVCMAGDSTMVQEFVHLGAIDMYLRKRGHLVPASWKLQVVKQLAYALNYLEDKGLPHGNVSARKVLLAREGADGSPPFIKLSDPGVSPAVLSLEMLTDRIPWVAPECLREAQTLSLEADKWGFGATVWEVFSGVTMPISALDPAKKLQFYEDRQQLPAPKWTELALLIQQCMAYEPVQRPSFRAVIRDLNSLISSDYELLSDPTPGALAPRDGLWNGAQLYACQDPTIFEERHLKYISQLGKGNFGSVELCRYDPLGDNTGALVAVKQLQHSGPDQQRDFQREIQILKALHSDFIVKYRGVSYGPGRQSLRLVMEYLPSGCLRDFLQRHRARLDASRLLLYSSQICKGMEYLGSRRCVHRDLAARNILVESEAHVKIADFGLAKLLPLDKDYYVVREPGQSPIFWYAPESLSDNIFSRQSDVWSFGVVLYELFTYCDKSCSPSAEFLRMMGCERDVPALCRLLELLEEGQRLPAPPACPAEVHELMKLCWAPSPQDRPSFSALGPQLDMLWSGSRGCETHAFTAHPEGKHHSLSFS

A further data set has as its target Histone deacetylase 8 (Homo sapiens, UniProt Q9BY41). Nature of the data set: Inhibition of human recombinant C-terminal His-tagged HDAC8 (1 to 377 residues) expressed in insect cells preincubated with enzyme followed by fluorogenic Arg-His-Lys(Ac)-Lys(Ac)-AMC substrate addition measured after 2 hrs by fluorescence assay. In outline: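 HDAC8 in 50 mM Tris-HCl pH 8.0, 137 mM NaCl, 2.7 mM KCl, 1 mM MgCl2 was pre-incubated with compound from DMSO. 50 µM Arg-His-Lys(Ac)-Lys(Ac) substrate was added and the reaction ran 2 h at 30 °C. Trichostatin A developer stopped it, with fluorescence read at Ex/Em 360/460 nm. IC50 from a 10-dose curve.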

Data set [5] has as its target T1, Protein deacetylase HDAC6 (Homo sapiens). The experiment in a line: Inhibition of HDAC6 in human KMS-12-BM cells assessed as increase in acetylated tubulin level at 2 times antiproliferative IC50 up to 48 hrs by immunoblot method. Format: cell-based. The method in brief: as §1
The nature of data set [6]: Antiproliferative activity against human KMS-12-BM cells after 48 hrs by CellTiter-Glo assay. Format: functional, cell-based.
A short description of data set [7]: Therapeutic index, ratio of IC50 for mouse TAMH cells to IC50 for human cancer cells. Conditions: cancer cell lines.
Data set [8] concerns the target Mast/stem cell growth factor receptor Kit (Homo sapiens, UniProt P10721). Nature of the data set: Inhibition of human KIT (I571 to D952 residues) expressed in bacterial expression system by KINOMEScan assay.
Data set [9] addresses Mitogen-activated protein kinase 10 (Homo sapiens, UniProt P53779). The experiment in a line: Inhibition of human MAPK10 (V28 to Q422 residues) expressed in mammalian expression system assessed as residual activity at 100 nM by KINOMEScan assay relative to control. In outline: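 DiscoveRx competition-binding panel of 97 kinases, measuring binding to the kinase ATP site rather than catalytic turnover. The test compound was run at a single 100 nM concentration. Results are given as % of control binding.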

For data set [10], the system named is MOLM-14. Nature of the data set: Induction of apoptosis in human MOLM14 cells assessed as late apoptotic cells at 1.5 uM after 48 hrs by Annexin-V FITC/propidium iodide staining based flow cytometry (reference value: 2.1 to 2.2%). Format: functional. A general note: Flow cytometry measures light scatter and fluorescence of single cells or particles in a stream.

Data set [11] concerns MOLM-14. The experiment in a line: Induction of apoptosis in human MOLM14 cells assessed as necrotic cells at 0.75 uM after 48 hrs by Annexin-V FITC/propidium iodide staining based flow cytometry (reference value: 0.1%). It counts as functional. The method in brief: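 MOLM-14 cells treated 48 h at the stated concentrations; doxorubicin as positive control. Stained with Annexin V-FITC and propidium iodide and analysed by flow cytometry (at least 10,000 events). Gated quadrants: Annexin V−/PI− viable, Annexin V+/PI− early apoptotic, Annexin V+/PI+ late apoptotic.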

Data set [12] addresses High affinity nerve growth factor receptor (Homo sapiens, UniProt P04629). Nature of the data set: Inhibition of human NTRK1 (G475 to G790 residues) expressed in mammalian expression system by KINOMEScan assay.
Data set [13] is described as follows: Antiproliferative activity against human MOLM14 cells harboring FLT3-ITD mutant after 48 hrs by CellTiter-Glo assay. Conditions: MOLM-14, 48 h. It counts as functional, cell-based.

Chain of Mitogen-activated protein kinase 10 (P53779 whole entry, the tested form may be a part): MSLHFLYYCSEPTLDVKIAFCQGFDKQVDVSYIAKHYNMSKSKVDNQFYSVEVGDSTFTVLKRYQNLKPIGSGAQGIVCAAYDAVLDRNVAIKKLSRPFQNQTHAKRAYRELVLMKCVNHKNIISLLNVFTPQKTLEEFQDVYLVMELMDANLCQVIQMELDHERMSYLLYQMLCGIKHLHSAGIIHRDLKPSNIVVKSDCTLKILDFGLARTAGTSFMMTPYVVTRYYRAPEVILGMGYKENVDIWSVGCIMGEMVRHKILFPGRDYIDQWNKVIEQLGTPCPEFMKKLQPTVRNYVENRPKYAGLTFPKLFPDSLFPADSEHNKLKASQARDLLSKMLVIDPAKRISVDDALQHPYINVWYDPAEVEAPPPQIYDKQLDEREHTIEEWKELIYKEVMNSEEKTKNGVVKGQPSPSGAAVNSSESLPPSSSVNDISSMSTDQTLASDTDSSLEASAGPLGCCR
Chain of High affinity nerve growth factor receptor (P04629 whole entry, the tested form may be a part): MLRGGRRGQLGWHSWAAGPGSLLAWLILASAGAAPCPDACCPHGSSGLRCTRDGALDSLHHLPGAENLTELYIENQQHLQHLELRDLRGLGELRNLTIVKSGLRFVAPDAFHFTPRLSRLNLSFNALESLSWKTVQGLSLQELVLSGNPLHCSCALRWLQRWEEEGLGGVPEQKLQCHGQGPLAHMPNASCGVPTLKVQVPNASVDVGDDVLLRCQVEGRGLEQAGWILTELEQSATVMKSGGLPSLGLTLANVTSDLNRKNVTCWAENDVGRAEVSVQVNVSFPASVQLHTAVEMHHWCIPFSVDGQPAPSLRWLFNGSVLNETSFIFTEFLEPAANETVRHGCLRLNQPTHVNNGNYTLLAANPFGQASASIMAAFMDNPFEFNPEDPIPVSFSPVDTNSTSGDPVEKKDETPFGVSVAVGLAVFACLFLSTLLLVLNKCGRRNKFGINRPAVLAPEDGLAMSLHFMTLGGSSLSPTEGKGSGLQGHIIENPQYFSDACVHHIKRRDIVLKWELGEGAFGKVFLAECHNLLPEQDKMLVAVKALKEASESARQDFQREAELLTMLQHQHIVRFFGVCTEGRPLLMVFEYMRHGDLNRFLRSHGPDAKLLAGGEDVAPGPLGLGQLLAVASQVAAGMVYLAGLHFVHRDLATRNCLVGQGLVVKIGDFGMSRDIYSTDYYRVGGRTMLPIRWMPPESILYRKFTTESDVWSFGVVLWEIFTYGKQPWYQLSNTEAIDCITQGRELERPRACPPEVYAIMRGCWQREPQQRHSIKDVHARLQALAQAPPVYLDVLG
Chain of Mast/stem cell growth factor receptor Kit (P10721 whole entry, the tested form may be a part): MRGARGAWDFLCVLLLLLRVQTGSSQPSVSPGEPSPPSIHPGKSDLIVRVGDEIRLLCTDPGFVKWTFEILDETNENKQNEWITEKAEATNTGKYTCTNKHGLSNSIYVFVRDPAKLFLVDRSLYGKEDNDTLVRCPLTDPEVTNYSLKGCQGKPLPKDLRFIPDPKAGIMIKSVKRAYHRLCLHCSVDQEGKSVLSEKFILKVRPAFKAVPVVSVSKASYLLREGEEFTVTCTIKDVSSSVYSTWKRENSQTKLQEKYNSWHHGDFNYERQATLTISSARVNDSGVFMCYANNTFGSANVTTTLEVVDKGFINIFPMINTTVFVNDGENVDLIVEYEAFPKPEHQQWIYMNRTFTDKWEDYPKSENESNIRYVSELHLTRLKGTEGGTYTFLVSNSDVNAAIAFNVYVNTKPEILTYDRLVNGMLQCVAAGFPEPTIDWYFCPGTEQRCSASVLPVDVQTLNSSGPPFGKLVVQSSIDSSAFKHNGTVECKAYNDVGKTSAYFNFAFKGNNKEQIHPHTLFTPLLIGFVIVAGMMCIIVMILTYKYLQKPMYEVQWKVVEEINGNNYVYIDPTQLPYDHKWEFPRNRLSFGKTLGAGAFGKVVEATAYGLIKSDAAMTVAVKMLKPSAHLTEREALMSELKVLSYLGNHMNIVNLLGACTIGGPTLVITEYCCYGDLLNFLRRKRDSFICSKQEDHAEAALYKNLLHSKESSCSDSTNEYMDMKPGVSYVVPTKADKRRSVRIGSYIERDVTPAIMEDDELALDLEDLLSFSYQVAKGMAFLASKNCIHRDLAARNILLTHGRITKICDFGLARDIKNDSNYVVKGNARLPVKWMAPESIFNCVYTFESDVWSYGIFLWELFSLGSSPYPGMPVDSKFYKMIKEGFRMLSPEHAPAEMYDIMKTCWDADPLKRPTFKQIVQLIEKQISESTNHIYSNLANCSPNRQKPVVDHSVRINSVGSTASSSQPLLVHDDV
Chain of Histone deacetylase 8 (Q9BY41 whole entry, the tested form may be a part): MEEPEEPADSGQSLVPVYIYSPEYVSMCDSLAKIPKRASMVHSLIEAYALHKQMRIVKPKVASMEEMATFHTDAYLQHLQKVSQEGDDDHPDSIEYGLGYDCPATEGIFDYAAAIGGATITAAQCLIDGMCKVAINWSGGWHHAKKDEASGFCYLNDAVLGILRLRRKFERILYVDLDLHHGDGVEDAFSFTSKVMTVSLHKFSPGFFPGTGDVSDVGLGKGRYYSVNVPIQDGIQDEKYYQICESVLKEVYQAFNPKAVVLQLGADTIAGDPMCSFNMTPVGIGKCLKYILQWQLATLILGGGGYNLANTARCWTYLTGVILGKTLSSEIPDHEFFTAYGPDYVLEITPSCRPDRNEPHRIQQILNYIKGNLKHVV

In the case of `O=C(CCCCCCOc1ccc2cc1COC/C=C/COCc1cccc(c1)-c1ccnc(n1)N2)NO`, the inhibition result in data set [1] and in data set [5] was “Active” in each case. Further, the IC50 in data set [2] is 1190 nM; in data set [3] it was 2170 nM; at Histone deacetylase 8, 740 nM; in data set [6], 2110 nM; in data set [8], 1000 to 10000 nM; in [12], 1000 to 10000 nM. In [13], this molecule had an IC50 of 1140 nM. Besides, the Activity in data set [4] came out at 7.9%; in data set [9] it was 29%; in the data set on MOLM-14 [10] it was 13%; in the data set on MOLM-14 [11], 0%. Further, the selectivity ratio in data set [7] came out at 8.7.

By IC50 is commonly meant the concentration that inhibits the measured activity by half.
